In ChEMBL document CHEMBL4265975, “Synthesis, biological evaluation and molecular modeling of a novel series of fused 1,2,3-triazoles as potential anti-coronavirus agents” (Bioorg Med Chem Lett, 2018):

Legend:
[1] = Selectivity index, ratio of MCC for HEL cells to EC50 for Herpes simplex virus 2 strain G infected in HEL cells; format: toxicity, cell-based; conditions: human, read-out: Selectivity Index
How it was run: (§1)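 SI is MCC divided by EC50. […] MCC was measured in parallel on HEL cells seeded at 5 x 10^3 cells/well, as the lowest concentration causing microscopically visible alteration of cell morphology. The top concentration tested was 100 µM.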

Vaccinia virus = assay: Antiviral activity against Vaccinia virus infected in human HEL cells assessed as inhibition of virus-induced cytopathic effect after 3 days by microscopic method; format: functional, organism-based; conditions: Orthopoxvirus vaccinia, 72 h
Human coronavirus 229E = assay: Antiviral activity against Human coronavirus 229E infected in HEL cells assessed as reduction in virus-induced pathogenicity after 3 days by microscopic method; format: functional, organism-based; conditions: 72 h
Human alphaherpesvirus 2 = assay: Antiviral activity against Human herpesvirus 2 strain G infected in human HEL cells assessed as inhibition of virus-induced cytopathic effect after 3 days by microscopic method; format: functional, organism-based; conditions: Human alphaherpesvirus 2, strain G, 72 h
[2] = Selectivity index, ratio of MCC for HEL cells to EC50 for Herpes simplex virus 1 KOS infected in HEL cells; format: toxicity, cell-based; conditions: human, read-out: Selectivity Index; how it was run: as §1
[3] = Selectivity index, ratio of MCC for HEL cells to EC50 for acyclovir-resistant TK-defecient Herpes simplex virus 1 KOS infected in HEL cells; format: toxicity, cell-based; conditions: human, read-out: Selectivity Index; how it was run: as §1
[4] = Selectivity index, ratio of MCC for HEL cells to EC50 for Human adenovirus 2 infected in HEL cells; format: toxicity, cell-based; conditions: read-out: Selectivity Index; how it was run: as §1
[5] = Selectivity index, ratio of MCC for HEL cells to EC50 for Human coronavirus 229E infected in HEL cells; format: toxicity, cell-based; conditions: read-out: Selectivity Index; how it was run: as §1
Human alphaherpesvirus 1 [6] = assay: Antiviral activity against acyclovir-resistant TK-defecient Herpes simplex virus 1 KOS infected in human HEL cells assessed as inhibition of virus-induced cytopathic effect after 3 days by microscopic method; format: functional, organism-based; conditions: Human alphaherpesvirus 1, KOS, 72 h
[7] = Selectivity index, ratio of MCC for HEL cells to EC50 for Vaccinia virus infected in HEL cells; format: toxicity, cell-based; conditions: human, read-out: Selectivity Index; how it was run: as §1
[8] = Cytotoxicity against HEL cells assessed as alteration in cell morphology after 3 days by microscopic method; format: cell-based; conditions: human
How it was run: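 HEL cells were seeded at 5 x 10^3 cells/well and exposed to graded compound concentrations, up to 100 μM, in parallel with the antiviral assay. Cell morphology was examined by light microscopy. MCC is the minimum concentration causing a microscopically detectable alteration of normal cell morphology.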

Human alphaherpesvirus 1 [9] = assay: Antiviral activity against Herpes simplex virus 1 KOS infected in human HEL cells assessed as inhibition of virus-induced cytopathic effect after 3 days by microscopic method; format: functional, organism-based; conditions: Human alphaherpesvirus 1, KOS, 72 h
Human adenovirus 2 = assay: Antiviral activity against Human adenovirus 2 infected in human HEL cells assessed as inhibition of virus-induced cytopathic effect after 3 days by microscopic method; format: functional, organism-based; conditions: Human mastadenovirus C, 72 h
How it was run: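 HEL cells were infected with adenovirus 2 for 2 h. Residual virus was then removed and the cells were incubated with medium containing graded compound concentrations for 3 days at 37°C. Virus-induced cytopathogenicity was scored microscopically.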

Row | Structure (SMILES) | selectivity ratio [1] | EC50 (Vaccinia virus) [µM] | EC50 (Human coronavirus 229E) [µM] | EC50 (Human alphaherpesvirus 2) [µM] | selectivity ratio [2] | selectivity ratio [3] | selectivity ratio [4] | selectivity ratio [5] | EC50 (Human alphaherpesvirus 1 [6]) [µM] | selectivity ratio [7] | MCC at 72 h [8] [µM] | EC50 (Human alphaherpesvirus 1 [9]) [µM] | EC50 (Human adenovirus 2) [µM]
1 | COc1ccc(CCn2nnc3c2CCN(c2ccc(C(F)(F)F)cc2)C3)cc1 | > 8 | > 100 | 8.9 | > 100 | > 8 | > 8 | > 8 | > 8 | > 100 | > 8 | > 100 | > 100 | > 100
2 | CCCCCCn1nnc2c1CCN(c1ccc(C(F)(F)F)cc1)C2 | > 8 | > 100 | > 100 | > 100 | > 8 | > 8 | > 8 | > 8 | > 100 | > 8 | > 100 | > 100 | > 100
3 | Fc1ccc(N2CCc3c(nnn3CC(c3ccccc3)c3ccccc3)C2)cc1 | > 8 | > 100 | > 100 | > 100 | > 8 | > 8 | > 8 | > 8 | > 100 | > 8 | ≥ 100 | > 100 | > 100
4 | COc1cccc(CCn2nnc3c2CCN(c2ccc(C(F)(F)F)cc2)C3)c1 | > 8 | > 100 | > 100 | > 100 | > 8 | > 8 | > 8 | > 8 | > 100 | > 8 | > 100 | > 100 | 16
5 | CCOC(=O)C1(Cc2ccccc2)CN(c2ccccc2)Cc2nnn(Cc3ccc(OC)cc3)c21 (stereo unspecified) | > 8 | > 100 | > 100 | > 100 | > 8 | > 8 | > 8 | > 8 | > 100 | > 8 | > 100 | > 100 | > 100
6 | COc1ccccc1CCn1nnc2c1CCN(c1ccc(C(F)(F)F)cc1)C2 | > 8 | > 100 | > 100 | > 100 | > 8 | > 8 | > 8 | > 8 | > 100 | > 8 | > 100 | > 100 | > 100
7 | Fc1ccc(Cn2nnc3c2CCN(c2ccc(C(F)(F)F)cc2)C3)cc1 | > 8 | > 100 | > 100 | > 100 | > 8 | > 8 | > 8 | > 8 | > 100 | > 8 | 100 | > 100 | > 100
8 | CCCCCCn1nnc2c1CCN(c1ccc(F)cc1)C2 | > 8 | > 100 | > 100 | > 100 | > 8 | > 8 | > 8 | > 8 | > 100 | > 8 | > 100 | > 100 | > 100
9 | CCOC(=O)C1(Cc2ccccc2)CN(c2ccccc2)Cc2nnn(Cc3ccccc3)c21 (stereo unspecified) | > 8 | > 100 | > 100 | > 100 | > 8 | > 8 | > 8 | > 8 | > 100 | > 8 | ≥ 20 | > 100 | > 100
10 | CCCCCCn1nnc2c1CCN(c1ccccc1)C2 | > 8 | > 100 | > 100 | > 100 | > 8 | > 8 | > 8 | > 8 | > 100 | > 8 | > 100 | > 100 | > 100
11 | Fc1cccc(Cn2nnc3c2CCN(c2ccc(C(F)(F)F)cc2)C3)c1 | > 8 | > 100 | 12 | > 100 | > 8 | > 8 | > 8 | > 8 | > 100 | > 8 | 100 | > 100 | > 100
12 | CCOC(=O)C1(Cc2ccccc2)CN(c2ccccc2)Cc2nnn(Cc3cc(OC)c(OC)c(OC)c3)c21 (stereo unspecified) | > 8 | > 100 | > 100 | > 100 | > 8 | > 8 | > 8 | > 8 | > 100 | > 8 | ≥ 100 | > 100 | > 100
